Compound activity (PubChem)
A selection: hits, their analogues and other compounds. The true share with any hit is near 2.9%.
S1P1 ag-PAM – S1P1 (human) agonism or agonism potentiation | P21453 | S1P1 CRE-bla cells, forskolin, beta-lactamase FRET, potentiator mode; S1P1 agonist co-added at EC20, 2 nM; 100% = saturating reference agonist, 0% = basal | activation, % at 9.5 µM | 0.57% of 56,000 active | AID 449;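 active means activation above a cutoff set at the mean activation of all tested compounds plus 3 SD, cut at about 54% in these data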;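 further: forskolin at 4 µM as EC80 and the EC20 agonist is SEW2871; 100% = SEW2871 at its EC100 plus forskolin at EC80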
Target sequence (P21453 whole entry, looked up): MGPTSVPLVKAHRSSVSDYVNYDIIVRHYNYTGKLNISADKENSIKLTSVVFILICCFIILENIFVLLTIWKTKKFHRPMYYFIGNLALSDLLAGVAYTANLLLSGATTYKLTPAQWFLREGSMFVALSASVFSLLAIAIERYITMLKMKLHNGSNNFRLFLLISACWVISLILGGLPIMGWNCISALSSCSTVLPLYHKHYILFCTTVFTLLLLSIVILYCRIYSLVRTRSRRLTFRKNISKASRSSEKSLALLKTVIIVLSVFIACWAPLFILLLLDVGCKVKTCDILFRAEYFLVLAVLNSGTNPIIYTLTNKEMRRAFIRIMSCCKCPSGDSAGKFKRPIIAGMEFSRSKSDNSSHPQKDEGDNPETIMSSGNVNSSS
5HT1E ag – agonists of human 5-HT1E serotonin receptor; P28566; CHO 5-HT1E Ga15 NFAT-bla reporter, FRET; 0% DMSO wells, 100% control agonist wells; activation, % at 6 µM; 0.69% of 65,000 active;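 active means activation above a set limit, the screen-wide mean activation plus 3 SD, cut at about 8.5% in these data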;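 further: 100% = positive control agonist at 1 µM giving full maximal response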
5HT1a antag – 5-HT1a (human) receptor antagonism | P08908 | CHO 5-HT1a Ga15 NFAT-bla reporter, antagonist mode | inhibition, % at 10 µM | 0.68% of 62,000 active;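 active means inhibition above the mean of all tested compounds plus 3 SD, cut at about 43% in these data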;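 further: receptor stimulated by 5-CT agonist at 100 nM near EC80; beta-lactamase reporter measured by ratiometric fluorescence of a cleavable substrate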
5HT1a ag – 5-HT1a (human) receptor agonism; AID 567; 0.56% of 65,000 active; activation, % at 10 µM; P08908; CHO 5-HT1a Ga15 NFAT-bla reporter, FRET ratio; 0% basal, 100% maximal reference agonist;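 active means activation above the screen-wide mean activation plus 3 SD, cut at about 19% in these data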;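 further: 0% = DMSO wells and 100% = 5-CT at EC100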
5HT1E antag – 5-HT1E (human) receptor antagonism; CHO 5-HT1E Ga15 NFAT-bla reporter, FRET, antagonist; 0.99% of 65,000 active; P28566; AID 571; inhibition, % at 6 µM;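 active means inhibition above a set limit, the mean inhibition across every tested compound plus 3 SD, cut at about 29% in these data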;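 further: signal is the 460 over 535 nm emission ratio of beta-lactamase substrate; 0% = agonist plus DMSO wells and 100% = wells without agonist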
S1P3 ag – activates the human S1P3 receptor | S1P3 NFAT-BLA reporter cells, agonism, FRET ratio; relative to 1 µM S1P, basal subtracted | activation, % at 4.5 µM | 0.1% of 60,000 active | AID 373;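 active means activation above the screen-wide mean plus 3 SD, cut at about 4.5% in these data, passing the limit was not always enough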
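material = human S1P3 NFAT-BLA reporter CHO cells | schedule = 4 h compound at 37 °C, 2 h substrate at RT | measured by = fluorescent BLA substrate, ex 405 nm, em 460/535 nm ratio | controls = 1 µM S1P reference | replication = primary once, confirmation triplicate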
The depositor's hits bear a star; . = no result shown.

SMILES | S1P1 ag-PAM | 5HT1E ag | 5HT1a antag | 5HT1a ag | 5HT1E antag | S1P3 ag
CCOC(=O)c1ccc(NC(=O)Cn2cccc2)cc1 | -14 | 26* | 7 | -2 | -2 | -1
C=CCn1c(=O)c(C#N)cc2c(=O)n3ccccc3nc21 | -80 | 16* | -44 | 43* | -28 | 5.2*
CCn1nnc(-c2ccccc2NS(=O)(=O)c2ccc(C(=O)OC)cc2)n1 | 51 | -2 | 21 | -4 | 34* | -1
COc1ccc(-c2cn3c4c(sc3n2)CCCC4)cc1 | . | 0 | 14 | -3 | 6 | 0
Cc1ccccc1C(=O)c1ccc2c(c1)n(C)c(=O)n2C | -25 | 0 | . | -1 | -10 | -5
COc1cc2c(cc1OC)-c1cc(N3CCCc4ccccc43)nc(=O)n1CC2 | -25 | 2 | 13 | 2 | 64* | 2
CC(OC(=O)c1cccs1)C(=O)NCc1ccco1 (stereo not drawn) | -10 | 16* | -10 | 5 | -6 | 1
CC(=O)Nc1ccc(S(=O)(=O)N(C)c2ccc(O)cc2)cc1 | 6 | 52* | 1 | -2 | 4 | -1
O=C(O)c1cc(Cl)c2ccccc2c1O | 16 | 0 | 1 | 2 | 10 | -1
Cc1cc(C)c(S(=O)(=O)n2nc(C)c(Br)c2C)c(C)c1 | . | 0 | -10 | -2 | -3 | -1
Cc1ccc(C)c(-n2nnnc2Sc2nnnn2-c2ccccc2)c1 | 56 | -1 | 46* | -1 | 25 | -1
COc1ccc(N(CC(=O)NCc2ccco2)S(=O)(=O)c2ccc(OC)c(OC)c2)cc1 | -37 | 0 | -6 | -1 | 5 | -2
COc1cccc(OCc2nc3c4cnn(-c5ccccc5)c4ncn3n2)c1 | 6 | 0 | 0 | 24* | 2 | -1
COC(=O)Nc1nc(C)c(C(=O)N(C)C)s1 | 3 | -1 | 2 | 19* | -2 | 0
CC1CN(c2ccccc2)C(=O)CS1 (stereo not drawn) | 18 | 0 | 10 | 0 | 15 | -1
Oc1c(Cl)cc(Cl)cc1Sc1cc(Cl)cc(Cl)c1O | 132* | 0 | . | -1 | 5 | 1
CCOC(=O)C1=C(C)NC(=O)NC1c1ccc2c(c1)OCCO2 (stereo not drawn) | 9 | 0 | 8 | -4 | -3 | 0
CCOC(=O)N1CCC(N2Cc3cccc(C(=O)N4CC(C)CC(C)C4)c3C2=O)CC1 (stereo not drawn) | 15 | 0 | 3 | 0 | -3 | 0
CCC(NC(=O)Nc1nnc(C(F)(F)F)s1)(C(F)(F)F)C(F)(F)F | 112* | -1 | . | -1 | 66* | -10
CC1=NC(C(F)(F)F)(C(F)(F)F)C2=C(CC(C)(C)CC2=O)N1Cc1ccco1 | . | -1 | 10 | 2 | 0 | 0
N#Cc1c(N)nc(-c2ccccc2)nc1-c1ccccc1 | -16 | 0 | 23 | -1 | 30* | 0
COc1cc2c(cc1OC)-c1cc(Nc3ccc4c(c3)OCCO4)nc(=O)n1CC2 | -57 | 0 | 14 | -1 | 40* | 0
COc1ccccc1N=c1scc(-c2ccc3c(c2)NC(=O)CO3)n1CC1CCCO1 (stereo not drawn) | 8 | 0 | 6 | 1 | -2 | 1
COCCN1C(=O)C(CC(=O)Nc2ccc(C(C)=O)cc2)SC1=Nc1ccccc1 (stereo not drawn) | -26 | 0 | 4 | 172* | 1 | -2
COc1ccc2c(c1)c(=O)oc1c(C)c3occ(C)c3cc12 | . | 0 | 4 | -1 | -6 | 1
SMILES | S1P1 ag-PAM | 5HT1E ag | 5HT1a antag | 5HT1a ag | 5HT1E antag | S1P3 ag
O=c1[nH]nc(Sc2ncnc3sccc23)n1CCc1ccccc1 | 57 | -1 | 33 | 22* | 27 | -1
Cc1nc2oc3c(NCc4ccccc4)ncnc3c2c2c1COC(C)(C)C2 | -16 | 1 | 3 | 4 | 6 | -1
COc1cccc(N2CCN(c3ncnc4c3[nH]c3ccc(F)cc34)CC2C)c1 (stereo not drawn) | 115* | -2 | . | -2 | 104* | -8
Cc1nnc2n1N=CC=C(c1ccccc1)S2 | 20 | 0 | 9 | 0 | 30* | -1
Cc1cc(C(=O)CSc2nc3ccccc3c(=O)n2C)c(C)n1Cc1ccc2c(c1)OCO2 | 62* | 0 | 4 | -3 | 28 | 0
COc1cc(C2C3CN(C)CC=C3C(C#N)=C(N)C2(C#N)C#N)ccc1OC(C)C (stereo not drawn) | . | 2 | 3 | 1 | -4 | .
COc1ccc(CC(=O)Nc2cccc(-c3nnc(-c4cccc(C)c4)o3)c2)cc1OC | . | 2 | 92* | -1 | 80* | -2
CCOc1ccc(CCNC(=O)CN2CCN(Cc3ccccc3C)C2=O)cc1OCC | -8 | -1 | -8 | 47* | -2 | -1
Cn1nnc2cc(C(=O)N3CCCCCC3)ccc21 | . | 0 | 4 | -2 | -10 | .
Cc1cccn2c(=O)c3cc(C(=O)N4c5ccccc5CC4C)n(C)c3nc12 (stereo not drawn) | -33 | 0 | 1 | -1 | 5 | 1
Cc1nn(Cc2ccccc2)c2sc(C(=O)NCc3cccnc3)cc12 | -13 | 0 | 2 | 39* | 14 | 0
C=CCOC(=O)C1=C(C)Nc2nc3ccccc3n2C1c1ccncc1 (stereo not drawn) | -12 | 1 | -13 | 1 | 5 | -1
COc1ccc(-c2nc3c(c(=O)n(C)c(=O)n3C)n2CC2CC(c3ccccc3)=NO2)cc1OC (stereo not drawn) | -16 | 1 | -14 | 1 | 7 | 0
COc1ccc(OC)c(C(=O)CN2C(=O)NC(C)(c3ccccc3)C2=O)c1 (stereo not drawn) | 6 | 0 | 0 | 161* | -2 | 0
COCCCNC(=O)c1c(N)n(/N=C/c2cccs2)c2nc3ccccc3nc12 | -123 | 26* | . | 86* | -31 | 3
CS(=O)(=O)N(CC(=O)N1CCCC1)c1ccc(OCc2ccccc2)cc1 | . | -1 | -5 | 1 | 2 | -2
COc1ccc(NC(=O)CCCNS(=O)(=O)c2cccs2)cc1 | . | -2 | 15 | 0 | 6 | .
CN1CCN(Cc2nc3c(c(=O)n(C)c(=O)n3C)n2Cc2ccccc2Cl)CC1 | -2 | 0 | -10 | 0 | 1 | 0
COc1ccc(S(=O)(=O)n2nc(OC(=O)c3ccccc3Br)cc2N)cc1 | 40 | -1 | 18 | -3 | -2 | 0
Nc1nonc1C(=O)NCCNCc1cc(Br)ccc1OCc1ccccc1F | 78* | 0 | 52* | -1 | 12 | -2
COc1ccc(CCNc2c(C)c(C)nc3ncnn23)cc1 | 134* | 0 | 11 | -2 | 12 | 2
COc1ccccc1-c1cc(C(F)(F)F)nc(S(=O)(=O)CCCC(=O)NC(C)C)n1 | -13 | 5 | 40 | -1 | 48* | 1
